Screens from PubChem BioAssay.
KCNK3 block = human KCNK3 channel inhibitors, primary screen, CHO cells, FluxOR thallium flux, B-score; Potassium channel subfamily K member 3 (Homo sapiens), O14649; FluxOR fluorescence; active compounds read low; B-score at 10 µM; 0.84% of 340,000 active; AID 602410, 2012;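 active = B-score under library mean minus 4 SD, starting fluorescence ratio at most library mean plus 5 SD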;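 also: more negative B-score means stronger inhibition of thallium flux through KCNK3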
Target sequence (O14649 whole entry, looked up): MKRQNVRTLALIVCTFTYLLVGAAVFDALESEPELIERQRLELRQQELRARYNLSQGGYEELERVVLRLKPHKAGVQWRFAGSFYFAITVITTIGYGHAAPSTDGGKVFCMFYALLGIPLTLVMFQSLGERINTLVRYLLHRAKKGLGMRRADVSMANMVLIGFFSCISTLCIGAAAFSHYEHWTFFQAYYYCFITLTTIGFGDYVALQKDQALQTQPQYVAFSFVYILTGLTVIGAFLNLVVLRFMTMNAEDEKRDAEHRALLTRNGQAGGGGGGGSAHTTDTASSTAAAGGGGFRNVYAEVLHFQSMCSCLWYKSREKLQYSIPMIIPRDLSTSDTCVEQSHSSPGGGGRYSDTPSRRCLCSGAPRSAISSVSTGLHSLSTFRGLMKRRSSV
KCNQ1 block = inhibitors of human KCNQ1 channel, primary screen, cell-based, thallium flux, high-throughput. 1.3% of 310,000 active. Potassium voltage-gated channel subfamily KQT member 1 (Homo sapiens), P51787. CHO-K1 KCNQ1, FluxOR thallium flux fluorescence; active compounds read high. B-score at 10 µM;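 active = compounds whose thallium flux B-score, printed positive for inhibition, exceeds three library SD while starting fluorescence stays within three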;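 also: channel opened by potassium depolarization with thallium stimulus after 20 min compound exposure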
KCNQ1 act = potentiators or activators of KCNQ1 channel, primary screen, cell-based, thallium flux, high-throughput. B-score at 10 µM. Potassium voltage-gated channel subfamily KQT member 1 (Homo sapiens), P51787. CHO-K1 KCNQ1, thallium flux FluxOR fluorescence; active compounds read high. 0.35% of 310,000 active;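 active = fluorescence ratio B-score, a plate-corrected score, at least three library SD, with initial intensity B-score within 5 SD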
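Schedule – 37 °C overnight plating, 90-min dark dye load, 20-min compound pretreatment · System – stable KCNQ1 CHO-K1 line · Probe or stimulus – thallium- and potassium-containing depolarizing buffer · Measured by – kinetic FluxOR fluorescence, 10 s baseline plus 110 s post-stimulus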
hERG protect = hERG rescue from dofetilide block, primary screen, cell-based, CHO-hERG, FluxOR thallium flux, dofetilide IC70; dofetilide IC70 present; activation (rescue from dofetilide block), less the hit threshold, % at 10 µM; AID 1511, 2009; Voltage-gated inwardly rectifying potassium channel KCNH2 (Homo sapiens), Q12809; 0.51% of 310,000 active;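 active = activation above the mean of controls blocked by dofetilide plus 5 SD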;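 also: thallium influx through hERG after potassium depolarization seen as dye fluorescence rise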
KCNK9 block = KCNK9 potassium channel inhibitors, primary screen, HEK293 cells, thallium flux; Potassium channel subfamily K member 9 (Homo sapiens), Q9NPC2; FluxOR thallium flux fluorescence; active compounds read low; B-score at 10 µM; 1.2% of 310,000 active; AID 488922, 2010;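 active = ratio B-score over 3 SD below the library mean, with starting fluorescence within 5 SD of its mean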;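 also: negative B-score means less thallium flux so channel inhibition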
Of the large screens only hits and unclear results are named; the others gave an inactive call. Only some compounds are listed: those with a hit (about 3.1% of all), similar ones and a draw of the others.

Cc1ccc(NC(=O)C(=O)NNC(=O)c2ccccc2C)cc1Cl	KCNQ1 act 41, hERG protect 46
COc1ccc2oc(C(=O)Nc3nccs3)c(C)c2c1	KCNK9 block -7.9
COc1ccccc1C(=O)NNC(=O)c1ccc(Cl)cc1	none
CN=C(Nc1cc(Cl)ccc1Cl)SC1CC(=O)N(c2ccc(C(=O)OC)cc2)C1=O (configuration not stated)	KCNK9 block -8
O=C(Nc1cccnc1Cl)c1cccnc1Cl	none
CCOC(=O)C1CCN(C(=O)c2ccc(CNS(=O)(=O)c3ccc(OC)cc3)cc2)CC1	none
Cc1cnc(=O)[nH]c1SCc1ccc([N+](=O)[O-])cc1	KCNK9 block -7.3
O=C(Nc1ccc(OC(F)F)c(Cl)c1)c1ccccn1	none
COC(=O)c1cnn(-c2ccc(F)cc2F)c1/C=N/NC(=S)NC(C)(C)C	KCNK9 block -7
CCOc1ccccc1C(=O)NC(C(=O)N(C)Cc1ccc2c(c1)OCO2)C(C)C (configuration not stated)	KCNK3 block -9.2 (no result: KCNQ1 block, KCNQ1 act, hERG protect, KCNK9 block)
O=C(N/N=C/c1ccccn1)c1[nH]c2ccc([N+](=O)[O-])cc2c1-c1ccccc1	KCNQ1 block 10
CC(C)C1Cc2c(sc3[nH]c(=S)n(Cc4ccccc4)c(=O)c23)CO1 (configuration not stated)	KCNQ1 act 26, hERG protect 8.8
CCOc1ccccc1C(=O)NCCC(=O)O	none
CCN(CC)c1ccc(C(=C2C=CC(=[N+](CC)CC)C=C2)c2ccc(N(CC)CC)cc2)cc1	KCNK3 block -11.6 (no result: KCNQ1 block, KCNQ1 act, hERG protect, KCNK9 block)
COC(=O)/C(=C(/F)Sc1cc(C)c(O)c(C)c1)C(F)(F)F	none
Cc1ccc(S(=O)(=O)N2CCOCC2)cc1NC(=O)COC(=O)CNC(=O)c1ccc(C(C)(C)C)cc1	none
Cc1ccc(C)c(OCC(=O)Nc2nc3ccc([N+](=O)[O-])cc3s2)c1C	KCNQ1 block 6
COc1ccc(C(=O)c2cnc3cc4c(cc3c2C)OCO4)cc1	KCNK9 block -6.9
CCOC(=O)c1ccc(Oc2cc(C)nc(SC)n2)cc1	hERG protect 5.5
COc1cccc(-c2nc(CS(=O)(=O)CC(=O)NC3CCCC3)c(C)o2)c1	none
OCc1c[nH]c(=S)n1CCOc1cccc(C(F)(F)F)c1	none
COc1ccc(N(Cc2cc(=O)[nH]c3ccccc23)C(C)=O)cc1	none
C=CCn1c(SCC(=O)NC23CC4CC(CC(C4)C2)C3)nc2cc(C(=O)O)ccc2c1=O	none
CC(=O)OCCN1C(=O)c2cccc3cc([N+](=O)[O-])cc(c23)C1=O	none (no result: KCNK3 block)
O=C(COc1ccc2ccccc2c1Br)Nc1cccnc1	hERG protect 23
CC(C)C(CCNC(=O)CN1C(=O)c2ccccc2C1=O)c1ccco1 (configuration not stated)	none
CC(C)C(=O)Nc1ccc(NC(=O)CCc2ccccc2)cn1	hERG protect 9.1
Cc1ccc(S(=O)(=O)NCCOc2nc(N3CCOCC3)nc(N3CCOCC3)n2)cc1	none
COc1cc(NS(=O)(=O)c2csc(C(N)=O)c2)cc(OC)c1	none
O=C(COC(=O)c1ccccc1C(=O)c1ccc(Cl)c([N+](=O)[O-])c1)NC1CC1	none
Cc1cccc2sc(NC(=O)C3CCN(S(=O)(=O)c4cc([N+](=O)[O-])ccc4Cl)CC3)nc12	KCNQ1 block 11
CCc1ccn2cc(-c3ccc4c(c3)OCO4)nc2c1	KCNK9 block -7.32
Cc1cc(C)nc(NS(=O)(=O)c2ccc(NC(=O)c3cc(-c4ccccc4)nc4ccccc34)cc2)n1	none
COc1ccc2[nH]cc(/C=C/C(=O)c3ccccc3)c2c1	none
O=c1c2ccc(Cl)cc2nc(-c2cccc(C(F)(F)F)c2)n1O	KCNQ1 act 136, hERG protect 75
O=C(NCc1ccccn1)c1ccc2nc(C3CCCCC3)oc2c1	none
CCN1C(=NCCc2c[nH]c3ccccc23)N[C@@H](c2ccccc2)[C@H](C(=O)OC)[C@H]1C	none
S=c1nc(C2CC2)[nH]c2ccccc12	KCNQ1 act 29, hERG protect 20
